Experiments:
Assay type in all cases: functional
K562 = experiment: Cytotoxicity against human K562 cells after 48 hrs by SRB assay; conditions: K562, 48 h
Method in brief: (§1)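 NCI-60 human tumour cell panel screen, second stage, run by the NCI Developmental Therapeutics Program. Compounds were tested at five concentrations (0.01, 0.1, 1, 10 and 100 μM). Percentage growth was plotted against log10 concentration for each cell line. GI50, TGI and LC50 were taken from these dose-response curves.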

RPMI-8226 = experiment: Cytotoxicity against human RPMI8226 cells after 48 hrs by SRB assay; conditions: RPMI-8226, 48 h
Method in brief: (§2)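 Second-stage NCI-60 panel run by the NCI Developmental Therapeutics Program, covering nine tumour subpanels. Five concentrations were tested: 0.01, 0.1, 1, 10 and 100 μM. Percentage growth at each level was plotted against log10 drug concentration. GI50, TGI and LC50 were read from these dose-response curves. Subpanel MID values were divided into the full-panel MID to give selectivity ratios.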

A549 = experiment: Cytotoxicity against human A549 cells after 48 hrs by SRB assay; conditions: A549, 48 h; method in brief: as §1
HOP-92 = experiment: Cytotoxicity against human HOP92 cells after 48 hrs by SRB assay; conditions: HOP-92, 48 h; method in brief: as §1
NCI-H522 = experiment: Cytotoxicity against human NCI-H522 cells after 48 hrs by SRB assay; conditions: NCI-H522, 48 h; method in brief: as §2
COLO 205 = experiment: Cytotoxicity against human COLO205 cells after 48 hrs by SRB assay; conditions: COLO 205, 48 h; method in brief: as §1
HCT-116 = experiment: Cytotoxicity against human HCT116 cells after 48 hrs by SRB assay; conditions: HCT-116, 48 h; method in brief: as §1
HCT-15 = experiment: Cytotoxicity against human HCT15 cells after 48 hrs by SRB assay; conditions: HCT-15, 48 h; method in brief: as §1
HT-29 = experiment: Cytotoxicity against human HT-29 cells after 48 hrs by SRB assay; conditions: HT-29, 48 h; method in brief: as §1
KM12 = experiment: Cytotoxicity against human KM12 cells after 48 hrs by SRB assay; conditions: KM12, 48 h; method in brief: as §1
SW-620 = experiment: Cytotoxicity against human SW620 cells after 48 hrs by SRB assay; conditions: SW-620, 48 h
Method in brief: (§3)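 NCI-60 five-dose study run by NCI DTP at 0.01, 0.1, 1, 10 and 100 µM. Percentage growth at each level was plotted against log10 concentration for each line, and GI50, TGI and LC50 were read from the dose-response curves.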

SF-295 = experiment: Cytotoxicity against human SF295 cells after 48 hrs by SRB assay; conditions: SF-295, 48 h; method in brief: as §2
SF-539 = experiment: Cytotoxicity against human SF539 cells after 48 hrs by SRB assay; conditions: SF-539, 48 h; method in brief: as §2
SNB-19 = experiment: Cytotoxicity against human SNB19 cells after 48 hrs by SRB assay; conditions: SNB-19, 48 h; method in brief: as §2
SNB-75 = experiment: Cytotoxicity against human SNB75 cells after 48 hrs by SRB assay; conditions: SNB-75, 48 h; method in brief: as §3
U-251 = experiment: Cytotoxicity against human U251 cells after 48 hrs by SRB assay; conditions: U-251, 48 h; method in brief: as §3
UACC-257 = experiment: Cytotoxicity against human UACC257 cells after 48 hrs by SRB assay; conditions: UACC-257, 48 h; method in brief: as §3
IGROV-1 = experiment: Cytotoxicity against human IGROV1 cells after 48 hrs by SRB assay; conditions: IGROV-1, 48 h; method in brief: as §1
OVCAR-3 = experiment: Cytotoxicity against human OVCAR3 cells after 48 hrs by SRB assay; conditions: OVCAR-3, 48 h; method in brief: as §2
NCI/ADR-RES = experiment: Cytotoxicity against human NCI/ADR-RES cells after 48 hrs by SRB assay; method in brief: as §2
SK-OV-3 = experiment: Cytotoxicity against human SKOV3 cells after 48 hrs by SRB assay; conditions: SK-OV-3, 48 h; method in brief: as §2
CAKI-1 = experiment: Cytotoxicity against human Caki1 cells after 48 hrs by SRB assay; conditions: CAKI-1, 48 h; method in brief: as §1
SN12C = experiment: Cytotoxicity against human SN12C cells after 48 hrs by SRB assay; method in brief: as §2
TK-10 = experiment: Cytotoxicity against human TK10 cells after 48 hrs by SRB assay; conditions: TK-10, 48 h; method in brief: as §3
UO-31 = experiment: Cytotoxicity against human UO31 cells after 48 hrs by SRB assay; conditions: UO-31, 48 h; method in brief: as §3
DU-145 = experiment: Cytotoxicity against human DU145 cells after 48 hrs by SRB assay; conditions: DU-145, 48 h; method in brief: as §1
MDA-MB-468 = experiment: Cytotoxicity against human MDA-MB-468 cells after 48 hrs by SRB assay; conditions: MDA-MB-468, 48 h; method in brief: as §2
[1] = Cytotoxicity against human leukemia cells assessed as growth inhibition after 48 hrs by SRB assay; conditions: Leukemia cell
Method in brief: (§4)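 Values come from the NCI-60 five-dose panel (0.01–100 µM). The subpanel MID is the mean GI50 over the lines of that tumour subpanel. The selectivity ratio is the full-panel MID divided by the subpanel MID; 3–6 is rated moderate and >6 high.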

[2] = Cytotoxicity against human colon cancer cells assessed as growth inhibition after 48 hrs by SRB assay; conditions: Cancer cell lines; method in brief: as §4
[3] = Cytotoxicity against human renal cancer cells assessed as growth inhibition after 48 hrs by SRB assay; conditions: Cancer cell lines; method in brief: as §4
[4] = read-out: LC50 (the source's name)

O=C1c2ccccc2C(=O)c2c1cc(SCc1ccccc1)c1nsnc21
GI50 (K562): 1.47 µM
LC50 (K562): > 50 µM
TGI (K562): 6.5 µM
GI50 (RPMI-8226): 8.45 µM
LC50 (RPMI-8226): > 50 µM
TGI (RPMI-8226): 33.4 µM
GI50 (A549): > 50 µM
LC50 (concentration killing 50% of cells) (A549): > 50 µM
TGI (A549): > 50 µM
GI50 (HOP-92): 6.05 µM
LC50 (concentration giving 50% net cell kill) (HOP-92): > 50 µM
TGI (HOP-92): > 50 µM
GI50 (NCI-H522): 8.64 µM
LC50 (concentration giving 50% net cell kill) (NCI-H522): > 50 µM
TGI (NCI-H522): > 50 µM
GI50 (COLO 205): 35.5 µM
LC50 (COLO 205): > 50 µM
TGI (COLO 205): > 50 µM
GI50 (HCT-116): 7.29 µM
TGI (HCT-116): 14.2 µM
CC50 (HCT-116; [4]): 27.5 µM
GI50 (HCT-15): 8.27 µM
LC50 (HCT-15): 35.3 µM
TGI (HCT-15): 17.1 µM
GI50 (HT-29): > 50 µM
LC50 (HT-29): > 50 µM
TGI (HT-29): > 50 µM
GI50 (KM12): 19.5 µM
LC50 (concentration killing 50% of cells) (KM12): > 50 µM
TGI (KM12): > 50 µM
GI50 (SW-620): 9.99 µM
LC50 (50% lethal concentration) (SW-620): 35.1 µM
TGI (SW-620): 18.7 µM
GI50 (SF-295): > 50 µM
LC50 (SF-295): > 50 µM
TGI (SF-295): > 50 µM
GI50 (SF-539): 10.5 µM
LC50 (SF-539): 38.9 µM
TGI (SF-539): 20.2 µM
GI50 (SNB-19): 12.7 µM
LC50 (SNB-19): > 50 µM
TGI (SNB-19): 38.8 µM
GI50 (SNB-75): 8.26 µM
LC50 (concentration killing 50% of cells) (SNB-75): 31 µM
TGI (SNB-75): 16 µM
GI50 (U-251): 6.46 µM
LC50 (U-251): 30.3 µM
TGI (U-251): 14 µM
GI50 (UACC-257): 9.05 µM
LC50 (UACC-257): 35.4 µM
TGI (UACC-257): 17.1 µM
GI50 (IGROV-1): 6.06 µM
LC50 (IGROV-1): 38.9 µM
TGI (IGROV-1): 15.4 µM
GI50 (OVCAR-3): 8.16 µM
TGI (OVCAR-3): 15.1 µM
CC50 (OVCAR-3; [4]): 27.9 µM
GI50 (NCI/ADR-RES): 12.9 µM
LC50 (concentration killing 50% of cells) (NCI/ADR-RES): > 50 µM
TGI (NCI/ADR-RES): > 50 µM
GI50 (SK-OV-3): 13.7 µM
LC50 (SK-OV-3): > 50 µM
TGI (SK-OV-3): 18.5 µM
GI50 (CAKI-1): 9.68 µM
LC50 (concentration causing 50% net cell kill) (CAKI-1): > 50 µM
TGI (CAKI-1): 26.2 µM
GI50 (SN12C): 7.16 µM
TGI (SN12C): 14.5 µM
CC50 (SN12C; [4]): 29.3 µM
GI50 (TK-10): 32 µM
LC50 (concentration killing 50% of cells) (TK-10): > 50 µM
TGI (TK-10): > 50 µM
GI50 (UO-31): 7.83 µM
LC50 (UO-31): 43.5 µM
TGI (UO-31): 18.5 µM
GI50 (DU-145): 10.2 µM
LC50 (DU-145): 38.8 µM
TGI (DU-145): 19.9 µM
GI50 (MDA-MB-468): 0.89 µM
LC50 (MDA-MB-468): 4.21 µM
TGI (MDA-MB-468): 1.93 µM
GI50 [1]: 2.67 µM
GI50 [2]: 16.1 µM
GI50 [3]: 12.7 µM

— ChEMBL document CHEMBL3621107, “Ring fusion strategy for synthesis and lead optimization of sulfur-substituted anthra[1,2-c][1,2,5]thiadiazole-6,11-dione derivatives as promising scaffold of antitumor agents” (Eur J Med Chem, 2015)
